Where a chain is given by its changes, count along the chain named.
Legend:
[1] = MRT in Wistar Han rat at 100 mg/kg, po by LC/MS method; type: ADME, organism-based; details: in vivo
In short: (§1)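 Single rising oral dose study in fed male Wistar Han rats, dosed PO in 10% TWEEN at the indicated doses. Plasma was obtained by centrifuging the blood, and compound levels were determined by LC/MS.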

[2] = system: Hepatitis C virus subtype 1a; experiment: Resistance ratio of EC90 for NS5A R81W mutant in HCV genotype 1a infected in HuH7 replicon cells to EC90 for NS5A in HCV genotype 1a infected in HuH7 replicon cells; type: cell-based
[3] = molecular target: T1, Nonstructural protein 5A (Hepatitis C virus) (UniProt Q5L478); experiment: Inhibition of NS5A A92K mutant in HCV genotype 1b infected in HuH7 replicon cells assessed as decrease in viral replication after 3 days by RT-PCR method; type: cell-based; details: Hepatitis C virus subtype 1b
T1 sequence (whole entry): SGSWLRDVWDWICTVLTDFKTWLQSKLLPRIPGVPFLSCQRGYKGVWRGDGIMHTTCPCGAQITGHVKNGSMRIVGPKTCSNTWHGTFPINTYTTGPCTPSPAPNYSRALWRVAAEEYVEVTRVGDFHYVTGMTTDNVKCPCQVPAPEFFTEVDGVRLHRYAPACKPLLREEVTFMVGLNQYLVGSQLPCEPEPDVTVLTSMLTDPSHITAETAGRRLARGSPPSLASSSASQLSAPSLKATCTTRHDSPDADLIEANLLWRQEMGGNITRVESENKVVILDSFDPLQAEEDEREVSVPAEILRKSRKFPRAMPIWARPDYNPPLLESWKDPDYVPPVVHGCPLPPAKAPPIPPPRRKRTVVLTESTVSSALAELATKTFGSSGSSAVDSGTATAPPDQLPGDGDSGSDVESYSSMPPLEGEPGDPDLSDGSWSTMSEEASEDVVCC

[4] = Resistance ratio of EC90 for NS5A in HCV genotype 1b infected in HuH7 replicon cells to EC90 for NS5A in HCV genotype 1a infected in HuH7 replicon cells; type: cell-based
[5] = Resistance ratio of EC90 for NS5A A146S mutant in HCV genotype 2b infected in HuH7 replicon cells to EC90 for NS5A in HCV genotype 1a infected in HuH7 replicon cells; type: cell-based
[6] = AUC in Wistar Han rat at 300 mg/kg, po by LC/MS method; type: ADME, organism-based; details: in vivo; in short: as §1
[7] = molecular target: T1, Nonstructural protein 5A (Hepatitis C virus); experiment: Inhibition of NS5A A92T mutant in HCV genotype 1b infected in HuH7 replicon cells assessed as decrease in viral replication after 3 days by RT-PCR method; type: cell-based; details: Hepatitis C virus subtype 1b
[8] = Resistance ratio of EC90 for NS5A A30T mutant in HCV genotype 3a infected in HuH7 replicon cells to EC90 for NS5A in HCV genotype 1a infected in HuH7 replicon cells; type: cell-based
[9] = molecular target: T1, Nonstructural protein 5A (Hepatitis C virus); experiment: Inhibition of NS5A A30T mutant in HCV genotype 3a infected in HuH7 replicon cells assessed as decrease in viral replication after 3 days by RT-PCR method; type: cell-based; details: Hepatitis C virus subtype 3a
[10] = molecular target: T1, Nonstructural protein 5A (Hepatitis C virus); experiment: Inhibition of NS5A L31F mutant in HCV genotype 3a infected in HuH7 replicon cells assessed as decrease in viral replication after 3 days by RT-PCR method; type: cell-based; details: Hepatitis C virus subtype 3a
[11] = Tmax in Wistar Han rat at 100 mg/kg, po by LC/MS method; type: ADME, organism-based; details: in vivo; in short: as §1
[12] = system: T2, Nonstructural protein 5A (Hepatitis C virus), Q5L478 [Y93H]; experiment: Inhibition of NS5A Y93H mutant in HCV genotype 3a infected in HuH7 replicon cells assessed as decrease in viral replication after 3 days by RT-PCR method; type: cell-based; details: Hepatitis C virus subtype 3a
T2 sequence (whole entry): T1 sequence (whole entry) with Y93H

[13] = system: Hepatitis C virus subtype 1a; experiment: Resistance ratio of EC90 for NS5A Y93N mutant in HCV genotype 1a infected in HuH7 replicon cells to EC90 for NS5A in HCV genotype 1a infected in HuH7 replicon cells; type: cell-based
[14] = Oral bioavailability in Wistar Han rat at 10 mg/kg by LC/MS method; type: ADME, organism-based; details: in vivo
In short: (§2)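 Male Wistar Han rats, two per dosing group, dosed orally at 10 mg/kg in 10% TWEEN. Plasma was separated from collected blood by centrifugation and analysed by LC/MS.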

[15] = Resistance ratio of EC90 for NS5A in HCV genotype 4a infected in HuH7 replicon cells to EC90 for NS5A in HCV genotype 1a infected in HuH7 replicon cells; type: cell-based
[16] = Tmax in Wistar Han rat at 300 mg/kg, po by LC/MS method; type: ADME, organism-based; details: in vivo; in short: as §1
[17] = Tmax in Wistar Han rat at 10 mg/kg, po by LC/MS method; type: ADME, organism-based; details: in vivo; in short: as §2
[18] = molecular target: T1, Nonstructural protein 5A (Hepatitis C virus); experiment: Inhibition of NS5A L31M mutant in HCV genotype 2b infected in HuH7 replicon cells assessed as decrease in viral replication after 3 days by RT-PCR method; type: cell-based; details: Hepatitis C virus subtype 2b
[19] = Cmax in Beagle dog at 5 mg/kg, po by LC/MS method; type: ADME, organism-based, Canis lupus familiaris; design: dose 5 mg/kg, route oral; details: in vivo
In short: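 Beagle dogs, two animals per dosing group. Oral dose was given in 10% TWEEN. Blood was collected and spun to plasma, and plasma compound levels were measured by LC/MS.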

[20] = molecular target: T1, Nonstructural protein 5A (Hepatitis C virus); experiment: Inhibition of NS5A in HCV genotype 2a infected in HuH7 replicon cells assessed as decrease in viral replication after 3 days by RT-PCR method; type: cell-based; details: Hepatitis C virus subtype 2a
[21] = Cmax in Wistar Han rat at 100 mg/kg, po by LC/MS method; type: ADME, organism-based; design: dose 100 mg/kg, route oral; details: in vivo; in short: as §1
[22] = Resistance ratio of EC90 for NS5A L31I mutant in HCV genotype 1b infected in HuH7 replicon cells to EC90 for NS5A in HCV genotype 1a infected in HuH7 replicon cells; type: cell-based
[23] = Resistance ratio of EC90 for NS5A Y93H mutant in HCV genotype 3a infected in HuH7 replicon cells to EC90 for NS5A in HCV genotype 1a infected in HuH7 replicon cells; type: cell-based
[24] = Resistance ratio of EC90 for NS3 A156T mutant in HCV genotype 1b infected in HuH7 replicon cells to EC90 for NS5A in HCV genotype 1a infected in HuH7 replicon cells; type: cell-based

COC(=O)N[C@H](C(=O)N1CCC[C@H]1c1ncc(-c2cc(F)c3c(c2)O[C@@H](c2ccc(C4CC4)s2)n2c-3cc3cc(-c4cnc([C@@H]5CCCN5C(=O)[C@@H](NC(=O)OC)[C@@H]5CCOC(C)(C)C5)[nH]4)ccc32)[nH]1)C(C)C
MRT [1]: 12.4 h
Ratio [2]: < 1
EC90 [3]: 0.026 nM
Ratio [4]: 1
Ratio [5]: 1
AUC [6]: 14.7 µM·h
EC90 [7]: 0.0039 nM
Ratio [8]: 1
EC90 [9]: 0.0036 nM
EC90 [10]: 0.29 nM
Tmax [11]: 2 h
EC90 [12]: 2.4 nM
Ratio [13]: 16
bioavailability [14]: 6.6%
Ratio [15]: 2
Tmax [16]: 5 h
Tmax [17]: 3 h
EC90 [18]: 0.018 nM
Cmax [19]: 660 nM
EC90 [20]: 0.0027 nM
Cmax [21]: 760 nM
Ratio [22]: 5
Ratio [23]: 571
Ratio [24]: 1
